# Source: PubChem (The Scripps Research Institute Molecular Screening Center)
# CHRM5 agonist: agonists of human muscarinic M5 receptor (CHRM5) | CHO-K1 hM5 cells, Fluo-8 calcium fluorescence; 0% DMSO wells, 100% maximal acetylcholine response | actives 0.19% (n = 360,000) | activation, % at 3 µM;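 active = activation above the run's mean over test compounds plus 3 SD, cut at about 23% in these data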;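 note: signal is peak over basal fluorescence ratio across the kinetic read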
# M4 PAM: potentiates acetylcholine response at human M4 receptor. P08173. CHO-K1 hM4/Gqi5, Fluo-8 calcium fluorescence, ACh EC20; 0% = ACh EC20, 100% = maximal ACh. activation, % at 3 µM. actives 0.4% (n = 360,000);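 active = activation above its plate's cutoff, the mean activation of sample wells plus 3 SD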
# Target sequence (P08173 whole entry, looked up): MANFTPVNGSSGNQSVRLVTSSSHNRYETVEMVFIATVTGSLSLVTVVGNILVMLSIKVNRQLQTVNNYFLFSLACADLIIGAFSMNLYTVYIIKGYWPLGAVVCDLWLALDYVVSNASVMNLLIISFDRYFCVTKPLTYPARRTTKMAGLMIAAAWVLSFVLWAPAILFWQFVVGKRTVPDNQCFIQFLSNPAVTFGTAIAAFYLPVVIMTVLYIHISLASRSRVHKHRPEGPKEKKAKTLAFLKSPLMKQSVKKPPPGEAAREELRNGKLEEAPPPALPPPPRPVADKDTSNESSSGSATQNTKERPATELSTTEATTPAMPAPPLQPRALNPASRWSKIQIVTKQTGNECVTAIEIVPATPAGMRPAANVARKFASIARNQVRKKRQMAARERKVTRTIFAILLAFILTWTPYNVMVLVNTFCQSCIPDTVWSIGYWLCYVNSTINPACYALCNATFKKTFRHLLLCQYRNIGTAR
# CHRM4 antagonist: blocks acetylcholine activation of human M4 receptor. CHO-hM4 cells, ACh EC80, Fluo-8 calcium fluorescence. actives 0.73% (n = 360,000). inhibition, % at 3 µM. P08173;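 active = inhibition above its plate's cutoff, the mean inhibition of sample wells plus 3 SD, cut at about 27% in these data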;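 note: 0% = acetylcholine EC80 with DMSO and 100% = DMSO without agonist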
# CHRM4 agonist: CHRM4 agonism in calcium assay; CHO-K1 hM4/Gqi5, Fluo-8 calcium fluorescence; vehicle 0%, full acetylcholine response 100%; activation, % at 3 µM; actives 0.14% (n = 360,000); AID 624127;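 active = activation above the run mean over all test wells plus 3 SD, cut at about 32% in these data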;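 note: peak over basal fluorescence ratio per well then scaled between controls; 0% = DMSO wells and 100% = acetylcholine at EC100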
# M5 PAM: positive allosteric modulators of human muscarinic M5 receptor. P08912. CHO-K1 hM5, Fluo-8 calcium, ACh EC20 PAM; 0% = ACh EC20, 100% = ACh EC100. activation, % at 3 µM. actives 0.3% (n = 360,000). AID 624038;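 active = activation above the run cutoff, the mean activation of all test compounds plus 3 SD, cut at about 18% in these data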
#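 System – CHO-K1 hM5 cells · Compound – 3 µM, single dose · Incubation – compound preincubation 140 s before EC20 acetylcholine addition · Technique – Fluo-8 calcium fluorescence · Measure – Max/basal fluorescence ratio as % of EC20–EC100 ACh window · Benchmarks – low control EC20 acetylcholine (0%), high control EC100 acetylcholine (100%) · Replication – singlicate, one well per test compound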
# M5 antag: antagonists of human muscarinic M5 receptor (CHRM5); CHO-hM5 cells, Fluo-8 calcium fluorescence, ACh EC80; inhibition, % at 3 µM; actives 0.59% (n = 360,000); AID 624040;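 active = inhibition above a per-plate cutoff, the mean of that plate's test compounds plus 3 SD, cut at about 27% in these data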;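 note: 0% = acetylcholine EC80 with DMSO and 100% = DMSO without agonist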
# Active calls of the source: *. In the library only some 1.8% were active in any assay of this set; here they are far more common.
SMILES,CHRM5 agonist,M4 PAM,CHRM4 antagonist,CHRM4 agonist,M5 PAM,M5 antag
COc1cc(OC)c(OC)cc1CNC(=O)c1cc(S(=O)(=O)N(C)c2ccccc2OC)ccc1C,6.2,-4.6,-0.9,12.9,-15.4,7.8
COc1ccccc1-c1cc(C2CC2)nc(N)c1C#N,-1.9,9.8,0.8,-1.5,4.7,-9.2
O=C(NCc1ccccc1)C(c1ccc(F)cc1)N(C(=O)c1csnn1)C1CC1 (stereo not given),-2.4,-0.1,7.1,2.4,-0.6,9.8
Cc1cc(/C=C2/NC(=O)NC2=O)c(C)n1-c1ccccn1,-0.1,5.8,-8.8,0.7,0.8,-12.5
CCOc1cccc(-c2c(C(=O)N/N=C/c3cccs3)nnn2-c2nonc2N)c1,28.3*,6.5,-7.9,8.1,27.8*,-19.6
Cc1ncsc1CCOC(=O)c1ccc(Cl)cc1,-4.0,23.9*,-9.5,1.8,9.3,-14.9
OC1(c2cccs2)CN(c2ccc(Br)cc2)C2=[N+]1CCCS2 (stereo not given),-20.4,-13.8,27.1*,0.4,-28.3,19.7
O=C(O)C1CCC(=O)N(C2CC2)C1c1ccccc1 (stereo not given),2.0,0.4,1.9,0.3,12.0,-8.7
COc1cc(/C=C2/SC(=S)N(Cc3ccccc3)C2=O)ccc1O,23.3*,1.9,-6.2,10.5,1.1,11.4
Cc1ccc2c(c1)cc1c(=O)n(CC(=O)NCCCc3ccccc3)nc(C)n12,2.8,-9.7,32.5*,18.8,-11.4,4.5
COc1ccccc1C(=O)NCCC(=O)N1CC=C(c2ccccc2)CC1,1.3,6.1,-12.2,2.5,-1.6,-2.7
CC(C)N1CCN(Cc2cc(F)ccc2-n2cccn2)CC1CCO (stereo not given),-5.6,-0.8,6.7,0.2,-5.4,6.5
CCCCN1C(=O)/C(=C/C=C2\Oc3ccccc3N2CC)SC1=S,47.6*,-9.8,21.6,19.5,-8.1,24.7
O=C(COc1ccccc1)Nc1cccc(-c2nc3cc4ccccc4cc3[nH]2)c1,1.3,-22.4,29.8*,14.1,-22.2,18.5
CC(C)C[C@H](NC(=O)c1nc[nH]c1C(=O)N1CCN(C(=O)OC(C)(C)C)CC1)C(=O)OC(C)(C)C,0.6,25.3*,0.5,0.2,9.6,5.6
COc1ccc(-c2ccc(C(=O)Nc3cccc(NS(C)(=O)=O)c3)c3occc23)c(C)c1,-0.6,-8.4,30.8*,7.3,-15.3,15.3
Cc1ccc(C)c(NC(=O)COC(=O)c2cccc(S(=O)(=O)N3CCCC3)c2)c1,-0.9,1.1,-4.1,4.9,-2.1,7.0
Cc1ccc(C(=O)NC2CC(C)(C)NC(C)(C)C2)cc1S(=O)(=O)N1CCCCC1,-2.7,8.9,-9.6,0.6,8.0,0.5
CC(C)CC1(C)NC(=O)N(CC(=O)Nc2ccc3c(c2)CCC3)C1=O (stereo not given),0.8,1.8,-3.0,2.1,-0.7,8.5
CCSc1nnc(NC(=O)NC(C)(C(F)(F)F)C(F)(F)F)s1,1.9,-6.1,4.8,10.5,-10.7,14.2
COc1ccccc1OCc1ccc(C(=O)N2CCCCC2)o1,0.7,34.0*,24.8,15.6,22.2*,22.2
CCC(C)NC(=O)C(NS(=O)(=O)c1cccc2nsnc12)c1ccccc1 (stereo not given),-9.4,4.9,-15.4,0.6,35.2*,-2.1
CCOc1ccc(S(=O)(=O)N2CCC(C(=O)N3CCOCC3)CC2)cc1C,-2.0,-2.8,-4.2,1.5,-0.8,12.0
CC(=O)CSc1ncnc2sc3c(c12)CCC(C)C3 (stereo not given),-7.9,22.7*,-13.9,-1.0,11.4,-8.2
CC(C)OCCCNc1ncnc2c1[nH]c1ccccc12,5.1,-11.6,13.3,24.1,-28.1,29.6*
SMILES,CHRM5 agonist,M4 PAM,CHRM4 antagonist,CHRM4 agonist,M5 PAM,M5 antag
O=C(Nc1ccccc1)c1ccccc1OCC(O)CN1C(=O)c2ccccc2S1(=O)=O (stereo not given),4.4,-19.8,31.5*,18.8,-19.6,22.4
c1cc(SC2CCCCC2)cc(-c2nc3cnccn3c2NC2CCCCC2)c1,6.2,0.1,9.4,1.6,7.4,8.3
O=[N+]([O-])c1cc([N+](=O)[O-])c(Oc2ccc(Br)cc2Br)cc1NN1CCCCC1,3.9,6.8,5.3,1.0,3.0,5.5
NS(=O)(=O)c1ccc(NC(=O)CCC(=O)c2ccc(Cl)s2)cc1,-2.9,24.0*,-9.1,0.3,5.3,-0.1
CSc1ccc(NC(=O)C2(C)CCN2C(=O)c2cc(C)n(C)n2)cc1 (stereo not given),2.2,1.7,-4.9,6.0,-2.0,1.6
NC(=O)c1ccc[n+](CCC[n+]2cccc(C(N)=O)c2)c1,-0.7,16.3,-15.9,1.3,1.2,-8.6
O=C1C(=O)N(CCCc2ccccc2)c2ccccc21,25.7*,-5.3,11.4,1.1,-2.4,-9.2
CCn1c(C)nc2cc(S(=O)(=O)C(F)(F)C(F)C(F)(F)F)ccc21 (stereo not given),6.7,-10.3,3.9,13.8,-14.2,27.0*
C(=C\c1ccccc1)/CN1CCN(C(c2nnnn2C2CCCC2)C2CC2)CC1 (stereo not given),-8.0,-4.3,-4.3,-0.1,-3.6,6.3
Cc1cc(S(=O)(=O)c2ccc(Cl)cc2)nc(S(=O)(=O)c2ccc(Cl)cc2)c1C#N,6.8,-13.4,87.5*,3.3,10.6,8.2
CN(C)S(=O)(=O)N1CCc2ccc(NC(=O)C3CCCO3)cc2C1 (stereo not given),-3.2,19.8*,-4.5,0.4,2.5,-0.7
O=C(Nc1ccccc1)Nc1ccccc1C(=O)NCc1ccccc1,-3.6,-5.8,-9.5,5.5,-7.7,-0.9
CCCN1CCC(NC(=O)CC2C(=O)NCCN2Cc2ccccc2C)CC1 (stereo not given),1.0,12.3,5.2,1.0,13.7,-6.3
CCOc1ccc(-c2nnc(-c3ccncc3)o2)cc1,-7.3,25.1*,-15.3,4.0,41.5*,-14.0
COc1cc2cc(CCO)oc(=O)c2cc1OC,-0.6,11.4,12.5,-1.5,3.8,11.9
COc1ccc(CCN2C(=O)COc3ccccc3C2C(=O)Nc2c(C)cccc2C)cc1OC (stereo not given),0.9,1.2,-5.4,0.3,3.8,-3.4
CC(C)c1cc(Cn2c3ccccc3c(=O)n2C(C)CBr)on1 (stereo not given),-1.6,7.3,-16.3,0.9,0.9,4.6
